{"source": "ChEMBL document CHEMBL3045217", "about": "“Factors affecting the synergy of thiabendazole, sodium bicarbonate, and heat to control postharvest green mold of citrus fruit” (J Agric Food Chem, 2008)", "key": {"Penicillium digitatum [1]": {"system": "Penicillium digitatum", "experiment": "(§1) Fungicidal activity against TBZ-resistant Penicillium digitatum infected Nova mandarins assessed as postharvest green mold incidence at 600 mg/L treated for 1 min at 20 degC at 20 hr after fungal conidial inoculation measured after 5 days of storage at 20 degC in presence of 1% SBC (water Rvb = 83.3%)", "format": "functional"}, "Penicillium digitatum [2]": {"system": "Penicillium digitatum", "experiment": "Fungicidal activity against Penicillium digitatum infected Valenica oranges assessed as fruit weight loss at 600 mg/L treated for 1 min at 20 degC postharvest at 20 hr after fungal conidial inoculation measured after 21 days of storage at 17 degC in presence of 1% SBC (water Rvb = 11.20%)", "format": "functional"}, "Fruit [3]": {"system": "Fruit", "experiment": "Drug residues in Citrus sinensis cvs. Valencia late (Valencia oranges) at 400 mg/L treated for 1 min at 40 degC postharvest measured after 10 days of storage at 17 degC by GC analysis", "format": "ADME", "method_in_brief": "(§2)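 'Valencia' oranges were dipped 1 min in TBZ at 600 mg/L (20 °C, ±0.5, 1 or 2% wt/vol SBC), 400 mg/L (40 °C, ±SBC) or 200 mg/L (50 °C, alone), then air-dried. They were sampled at 0, 10 and 20 days at 17 °C. Peel of five fruit was frozen, and 5 g of homogenate was extracted with ethyl acetate/hexane (1/1) plus NaCl. The extract was dried under N2, taken up in acetone and analysed by GC. Results are mg/kg on a whole-fruit basis.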"}, "Fruit [4]": {"system": "Fruit", "experiment": "Drug residues in Citrus sinensis cvs. Valencia late (Valencia oranges) at 600 mg/L treated for 1 min at 20 degC postharvest measured after 10 days of storage at 17 degC in presence of 1% SBC by GC analysis", "format": "ADME", "method_in_brief": "as §2"}, "Fruit [5]": {"system": "Fruit", "experiment": "Drug residues in Citrus sinensis cvs. Valencia late (Valencia oranges) at 400 mg/L treated for 1 min at 40 degC postharvest measured after 20 days of storage at 17 degC in presence of 1% SBC by GC analysis", "format": "ADME", "method_in_brief": "as §2"}, "Penicillium digitatum [6]": {"system": "Penicillium digitatum", "experiment": "(§3) Fungicidal activity against TBZ-sensitive Penicillium digitatum infected Valencia oranges assessed as postharvest green mold incidence at 400 mg/L treated for 1 min at 40 degC at 20 hr after fungal conidial inoculation measured after 7 days of storage at 20 degC in presence of 1% SBC (water Rvb = 29.2%)", "format": "functional", "method_in_brief": "(§4)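 Fruit were surface-disinfected in 1 g/L hypochlorite for 30 s, rinsed, dried, then wounded twice equatorially (2 mm × 2 mm rod). Inoculation was a 1 min dip in P. digitatum conidia, 1 × 10^5 conidia/mL final. Fruit were held 20 h at 20 °C and 90% RH, dipped 1 min (SBC wt/vol), and air-dried. Storage was 20 °C, 90% RH. Decay incidence (% fruit with lesions) was scored at 5 d for mandarins and 7 d for oranges. Three replicates of 40 fruit were used; arcsin-transformed data were compared by LSD, p ≤ 0.05.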"}, "Fruit surface": {"system": "Fruit surface", "experiment": "Drug residues on Citrus sinensis cvs. Salustiana (Salustiana oranges) fruit surface at 600 mg/L treated for 3 min at 50 degC postharvest measured after overnight incubation at 17 degC by GC analysis", "format": "ADME", "details": "0.05 h", "method_in_brief": "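'Salustiana' oranges were washed with water and air-dried. They were dipped 1 or 3 min in TBZ 600 mg/L at 20 or 50 °C, or 1 min in TBZ 600 mg/L plus 2% SBC at 20 °C, then dried overnight at 17 °C in the dark. Surface residue was taken by water extraction and wax residue by chloroform extraction. Inner residue was measured in fruit after both extractions. Extracts were dried under N2, taken up in acetone and analysed by GC. Values are mg/kg on a whole-fruit basis.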"}, "Penicillium digitatum [7]": {"system": "Penicillium digitatum", "experiment": "as §3, with “600” for “400”, “20” for “40”, “0.5%” for “1%”, “64.2%)” for “29.2%)”", "format": "functional", "method_in_brief": "as §4"}, "Penicillium digitatum [8]": {"system": "Penicillium digitatum", "experiment": "Fungicidal activity against Penicillium digitatum infected Valenica oranges assessed as fruit weight loss at 600 mg/L treated for 1 min at 20 degC postharvest at 20 hr after fungal conidial inoculation measured after 14 days of storage at 17 degC in presence of 0.5% SBC (water Rvb = 7.44%)", "format": "functional"}, "Penicillium digitatum [9]": {"system": "Penicillium digitatum", "experiment": "Fungicidal activity against Penicillium digitatum infected Valenica oranges assessed as fruit weight loss at 400 mg/L treated for 1 min at 40 degC postharvest at 20 hr after fungal conidial inoculation measured after 7 days of storage at 17 degC in presence of 0.5% SBC (water Rvb = 4.07%)", "format": "functional"}, "Penicillium digitatum [10]": {"system": "Penicillium digitatum", "experiment": "Fungicidal activity against Penicillium digitatum infected Valenica oranges assessed as fruit weight loss at 600 mg/L treated for 1 min at 20 degC postharvest at 20 hr after fungal conidial inoculation measured after 7 days of storage at 17 degC (water Rvb = 3.13%)", "format": "functional"}, "Penicillium digitatum [11]": {"system": "Penicillium digitatum", "experiment": "Fungicidal activity against TBZ-sensitive Penicillium digitatum infected Nova mandarins assessed as postharvest green mold incidence at 400 mg/L treated for 1 min at 40 degC at 20 hr after fungal conidial inoculation measured after 5 days of storage at 20 degC (water Rvb = 100%)", "format": "functional", "method_in_brief": "as §4"}, "Penicillium digitatum [12]": {"system": "Penicillium digitatum", "experiment": "Fungicidal activity against TBZ-resistant Penicillium digitatum infected Valencia oranges assessed as postharvest green mold incidence at 200 mg/L treated for 1 min at 50 degC at 20 hr after fungal conidial inoculation measured after 7 days of storage at 20 degC (water Rvb = 56.7%)", "format": "functional"}, "Penicillium digitatum [13]": {"system": "Penicillium digitatum", "experiment": "Fungicidal activity against Penicillium digitatum infected Valenica oranges assessed as fruit weight loss at 600 mg/L treated for 1 min at 20 degC postharvest at 20 hr after fungal conidial inoculation measured after 7 days of storage at 17 degC in presence of 0.5% SBC (water Rvb = 3.90%)", "format": "functional"}, "Penicillium digitatum [14]": {"system": "Penicillium digitatum", "experiment": "as §1, with “TBZ-sensitive” for “TBZ-resistant”, “96.7%)” for “83.3%)”", "format": "functional", "method_in_brief": "as §4"}, "Penicillium digitatum [15]": {"system": "Penicillium digitatum", "experiment": "as §1, with “TBZ-sensitive” for “TBZ-resistant”, “0.5%” for “1%”, “100%)” for “83.3%)”", "format": "functional", "method_in_brief": "as §4"}, "Penicillium digitatum [16]": {"system": "Penicillium digitatum", "experiment": "Fungicidal activity against TBZ-sensitive Penicillium digitatum infected Nova mandarins assessed as postharvest green mold incidence at 600 mg/L treated for 1 min at 20 degC at 20 hr after fungal conidial inoculation measured after 5 days of storage at 20 degC (water Rvb = 100%)", "format": "functional", "method_in_brief": "as §4"}, "Fruit [17]": {"system": "Fruit", "experiment": "Drug residues in Citrus sinensis cvs. Valencia late (Valencia oranges) at 600 mg/L treated for 1 min at 20 degC postharvest measured after 20 days of storage at 17 degC in presence of 0.5% SBC by GC analysis", "format": "ADME", "method_in_brief": "as §2"}, "Fruit [18]": {"system": "Fruit", "experiment": "Drug residues in Citrus sinensis cvs. Valencia late (Valencia oranges) at 600 mg/L treated for 1 min at 20 degC postharvest measured after 10 days of storage at 17 degC by GC analysis", "format": "ADME", "method_in_brief": "as §2"}, "Penicillium digitatum [19]": {"system": "Penicillium digitatum", "experiment": "as §3, with “TBZ-resistant” for “TBZ-sensitive”, “600” for “400”, “20” for “40”, “2%” for “1%”, “40.0%)” for “29.2%)”", "format": "functional"}, "Penicillium digitatum [20]": {"system": "Penicillium digitatum", "experiment": "Fungicidal activity against TBZ-sensitive Penicillium digitatum infected Nova mandarins assessed as postharvest green mold incidence at 200 mg/L treated for 1 min at 50 degC at 20 hr after fungal conidial inoculation measured after 5 days of storage at 20 degC (water Rvb = 98.3%)", "format": "functional", "method_in_brief": "as §4"}, "Penicillium digitatum [21]": {"system": "Penicillium digitatum", "experiment": "as §1, with “0.5%” for “1%”, “86.7%)” for “83.3%)”", "format": "functional"}}}
{"smiles": "c1ccc2[nH]c(-c3cscn3)nc2c1", "note": "[THIABENDAZOLE]", "values": [{"measurement": "Activity", "setting": "Penicillium digitatum [1]", "result": 65, "unit": "%"}, {"measurement": "Activity", "setting": "Penicillium digitatum [2]", "result": 12.35, "unit": "%"}, {"measurement": "Drug uptake", "setting": "Fruit [3]", "result": 0.89, "unit": "mg/kg"}, {"measurement": "Drug uptake", "setting": "Fruit [4]", "result": 1.45, "unit": "mg/kg"}, {"measurement": "Drug uptake", "setting": "Fruit [5]", "result": 0.71, "unit": "mg/kg"}, {"measurement": "Activity", "setting": "Penicillium digitatum [6]", "result": 5, "unit": "%"}, {"measurement": "Drug uptake", "setting": "Fruit surface", "result": 0.69, "unit": "mg/kg"}, {"measurement": "Activity", "setting": "Penicillium digitatum [7]", "result": 18.3, "unit": "%"}, {"measurement": "Activity", "setting": "Penicillium digitatum [8]", "result": 8.15, "unit": "%"}, {"measurement": "Activity", "setting": "Penicillium digitatum [9]", "result": 4.23, "unit": "%"}, {"measurement": "Activity", "setting": "Penicillium digitatum [10]", "result": 3.59, "unit": "%"}, {"measurement": "Activity", "setting": "Penicillium digitatum [11]", "result": 1.7, "unit": "%"}, {"measurement": "Activity", "setting": "Penicillium digitatum [12]", "result": 37.5, "unit": "%"}, {"measurement": "Activity", "setting": "Penicillium digitatum [13]", "result": 4.28, "unit": "%"}, {"measurement": "Activity", "setting": "Penicillium digitatum [14]", "result": 3.3, "unit": "%"}, {"measurement": "Activity", "setting": "Penicillium digitatum [15]", "result": 0, "unit": "%"}, {"measurement": "Activity", "setting": "Penicillium digitatum [16]", "result": 0, "unit": "%"}, {"measurement": "Drug uptake", "setting": "Fruit [17]", "result": 1.31, "unit": "mg/kg"}, {"measurement": "Drug uptake", "setting": "Fruit [18]", "result": 1.57, "unit": "mg/kg"}, {"measurement": "Activity", "setting": "Penicillium digitatum [19]", "result": 21.7, "unit": "%"}, {"measurement": "Activity", "setting": "Penicillium digitatum [20]", "result": 3.3, "unit": "%"}, {"measurement": "Activity", "setting": "Penicillium digitatum [21]", "result": 93.3, "unit": "%"}]}
